Assay results taken from ChEMBL document CHEMBL1127636, “The development of cyclic sulfolanes as novel and high-affinity P2 ligands for HIV-1 protease inhibitors” (J Med Chem, 1994).
pIC50: −log10 of the molar value.

What was measured:
[1] = target: Human immunodeficiency virus type 1 protease (Human immunodeficiency virus 1, UniProt Q72874); assay: Inhibitory activity against HIV-1 protease
[2] = tested on: Human immunodeficiency virus 1; assay: Inhibition of HIV-1 in MT-4 human T-lymphoid cells infected with IIIb isolate; format: functional; conditions: Human immunodeficiency virus 1, T-lymphoid; read-out: CIC95
Procedure, shortened: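 Unless otherwise indicated, each value is from a single determination (n = 1).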

Row | Structure (SMILES) | pIC50 [1] | IC95 [2]
1 | C[C@H]1CS(=O)(=O)C[C@H]1OC(=O)N[C@@H](Cc1ccccc1)[C@H](O)CN1C[C@H]2CCCC[C@H]2C[C@H]1C(=O)NC(C)(C)C | 7.15 | 800 nM
2 | CCC[C@H]1[C@@H](OC(=O)N[C@@H](Cc2ccccc2)[C@H](O)CN2C[C@H]3CCCC[C@H]3C[C@H]2C(=O)NC(C)(C)C)CCS1(=O)=O | 8.21 | 400 nM
3 | CC(C)(C)NC(=O)[C@@H]1C[C@@H]2CCCC[C@@H]2CN1C[C@@H](O)[C@H](Cc1ccccc1)NC(=O)OC1CS(=O)(=O)C1 | 6.98 | –
4 | CC[C@H]1[C@@H](OC(=O)N[C@@H](Cc2ccccc2)[C@H](O)CN2C[C@H]3CCCC[C@H]3C[C@H]2C(=O)NC(C)(C)C)CCS1(=O)=O | – | 400 nM
5 | CCCC[C@H]1[C@@H](OC(=O)N[C@@H](Cc2ccccc2)[C@H](O)CN2C[C@H]3CCCC[C@H]3C[C@H]2C(=O)NC(C)(C)C)CCS1(=O)=O | 7.83 | 400 nM
6 | CC(C)[C@@H]1[C@H](OC(=O)N[C@@H](Cc2ccccc2)[C@H](O)CN2C[C@H]3CCC[C@H]3C[C@H]2C(=O)NC(C)(C)C)CCS1(=O)=O | 8.52 | 100 nM
7 | CCC[C@@H]1[C@H](OC(=O)N[C@@H](Cc2ccccc2)[C@H](O)CN2C[C@H]3CCCC[C@H]3C[C@H]2C(=O)NC(C)(C)C)CCS1(=O)=O | 7.70 | 800 nM
8 | C[C@@H]1OCC[C@@H]1OC(=O)N[C@@H](Cc1ccccc1)[C@H](O)CN1C[C@H]2CCCC[C@H]2C[C@H]1C(=O)NC(C)(C)C | – | 400 nM
9 | CC(C)[C@@H]1[C@H](OC(=O)N[C@@H](Cc2ccccc2)[C@H](O)CN2C[C@H]3CCCC[C@H]3C[C@H]2C(=O)NC(C)(C)C)CCS1(=O)=O | 8.46 | 50 nM
10 | C[C@H]1[C@@H](OC(=O)N[C@@H](Cc2ccccc2)[C@H](O)CN2C[C@H]3CCCC[C@H]3C[C@H]2C(=O)NC(C)(C)C)CCS1(=O)=O | – | 200 nM
11 | CC(C)(C)NC(=O)[C@@H]1C[C@@H]2CCCC[C@@H]2CN1C[C@@H](O)[C@H](Cc1ccccc1)NC(=O)O[C@H]1CCCS(=O)(=O)C1 | 5.76 | –
12 | C[C@H]1OCC[C@H]1OC(=O)N[C@@H](Cc1ccccc1)[C@H](O)CN1C[C@H]2CCCC[C@H]2C[C@H]1C(=O)NC(C)(C)C | – | 1600 nM
13 | CC(C)(C)NC(=O)[C@@H]1C[C@@H]2CCCC[C@@H]2CN1C[C@@H](O)[C@H](Cc1ccccc1)NC(=O)O[C@H]1CCOC1 | – | 800 nM
14 | CC(C)(C)NC(=O)[C@@H]1C[C@@H]2CCCC[C@@H]2CN1C[C@@H](O)[C@H](Cc1ccccc1)NC(=O)O[C@@H]1CCCS(=O)(=O)C1 | 5.68 | –
15 | CC(C)[C@H]1[C@@H](OC(=O)N[C@@H](Cc2ccccc2)[C@H](O)CN2C[C@H]3CCCC[C@H]3C[C@H]2C(=O)NC(C)(C)C)CCS1(=O)=O | – | 200 nM
16 | CC(C)(C)NC(=O)[C@@H]1C[C@@H]2CCCC[C@@H]2CN1C[C@@H](O)[C@H](Cc1ccccc1)NC(=O)O[C@H]1CCS(=O)(=O)C1 | 7.12 | 364 nM
17 | CC(C)(C)NC(=O)[C@@H]1C[C@@H]2CCCC[C@@H]2CN1C[C@@H](O)[C@H](Cc1ccccc1)NC(=O)O[C@@H]1CCS(=O)(=O)C1 | – | > 800 nM
18 | C[C@H]1[C@@H](OC(=O)N[C@@H](Cc2ccccc2)[C@H](O)CN2C[C@H]3CCC[C@H]3C[C@H]2C(=O)NC(C)(C)C)CCS1(=O)=O | 7.90 | 100 nM
19 | CC(C)(C)NC(=O)[C@@H]1C[C@@H]2CCCC[C@@H]2CN1C[C@@H](O)[C@H](Cc1ccccc1)NC(=O)O[C@H]1CCSC1 | 6.88 | –
20 | C[C@@H]1[C@H](OC(=O)N[C@@H](Cc2ccccc2)[C@H](O)CN2C[C@H]3CCCC[C@H]3C[C@H]2C(=O)NC(C)(C)C)CCS1(=O)=O | – | 200 nM
21 | CC(C)(C)NC(=O)[C@@H]1C[C@@H]2CCCC[C@@H]2CN1C[C@@H](O)[C@H](Cc1ccccc1)NC(=O)O[C@@H]1CCS(=O)(=O)[C@@H]1C1CCCC1 | 7.65 | 1500 nM
22 | CC(C)(C)NC(=O)[C@@H]1C[C@@H]2CCCC[C@@H]2CN1C[C@@H](O)[C@H](Cc1ccccc1)NC(=O)O[C@H]1CCS(=O)(=O)[C@H]1C1CCCC1 | 8.21 | 400 nM
23 | CC(C)(C)NC(=O)[C@@H]1C[C@@H]2CCCC[C@@H]2CN1C[C@@H](O)[C@H](Cc1ccccc1)NC(=O)O[C@@H]1CCSC1 | 6.66 | –
24 | C[C@@H]1CS(=O)(=O)C[C@@H]1OC(=O)N[C@@H](Cc1ccccc1)[C@H](O)CN1C[C@H]2CCCC[C@H]2C[C@H]1C(=O)NC(C)(C)C | 6.67 | 800 nM
25 | CC[C@@H]1[C@H](OC(=O)N[C@@H](Cc2ccccc2)[C@H](O)CN2C[C@H]3CCCC[C@H]3C[C@H]2C(=O)NC(C)(C)C)CCS1(=O)=O | – | 800 nM
26 | CCCC[C@@H]1[C@H](OC(=O)N[C@@H](Cc2ccccc2)[C@H](O)CN2C[C@H]3CCCC[C@H]3C[C@H]2C(=O)NC(C)(C)C)CCS1(=O)=O | 7.34 | 800 nM
27 | CC(C)(C)NC(=O)[C@@H]1C[C@@H]2CCC[C@@H]2CN1C[C@@H](O)[C@H](Cc1ccccc1)NC(=O)O[C@H]1CCS(=O)(=O)C1 | 7.95 | > 200 nM
28 | CC(C)(C)NC(=O)[C@@H]1C[C@@H]2CCC[C@@H]2CN1C[C@@H](O)[C@H](Cc1ccccc1)NC(=O)O[C@H]1CCOC1 | 7.21 | 400 nM
29 | C[C@H]1C[C@@H](OC(=O)N[C@@H](Cc2ccccc2)[C@H](O)CN2C[C@H]3CCCC[C@H]3C[C@H]2C(=O)NC(C)(C)C)CS1(=O)=O | 5.80 | –
30 | C[C@@H]1C[C@H](OC(=O)N[C@@H](Cc2ccccc2)[C@H](O)CN2C[C@H]3CCCC[C@H]3C[C@H]2C(=O)NC(C)(C)C)CS1(=O)=O | 7.09 | > 400 nM
